Source: ChEMBL document CHEMBL4261642, “Design, synthesis, and ex vivo evaluation of a selective inhibitor for retinaldehyde dehydrogenase enzymes” (Bioorg Med Chem, 2018)
Calls of active or inactive are those of the source. The calls are words filed in the database; no cut-off is given here.

Tests used:
[1] = target: T1, Retinal dehydrogenase 2 (Gallus gallus) (UniProt O93344); test: Inhibition of RALDH2 in living intact choroid isolated from 4 day recovering chick eyes assessed as inhibition of ATRA synthesis at 1 uM after 24 hrs in presence of […]
T1 sequence (whole entry): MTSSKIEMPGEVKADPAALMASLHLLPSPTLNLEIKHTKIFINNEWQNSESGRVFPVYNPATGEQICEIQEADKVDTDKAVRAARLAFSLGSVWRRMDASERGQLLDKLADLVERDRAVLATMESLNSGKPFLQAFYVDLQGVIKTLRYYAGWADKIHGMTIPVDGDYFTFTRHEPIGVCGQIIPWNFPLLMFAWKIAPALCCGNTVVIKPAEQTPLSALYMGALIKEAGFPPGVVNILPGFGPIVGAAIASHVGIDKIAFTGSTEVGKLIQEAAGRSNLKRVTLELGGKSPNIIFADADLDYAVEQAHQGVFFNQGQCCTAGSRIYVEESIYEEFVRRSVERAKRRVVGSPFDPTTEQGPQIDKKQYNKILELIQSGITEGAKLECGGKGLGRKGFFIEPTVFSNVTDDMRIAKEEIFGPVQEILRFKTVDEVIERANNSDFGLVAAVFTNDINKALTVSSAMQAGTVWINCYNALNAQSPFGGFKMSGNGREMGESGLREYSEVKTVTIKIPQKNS

Retinal dehydrogenase 2 = target: T2, Retinal dehydrogenase 2 (Gallus gallus, UniProt O93344); test: Inhibition of RALDH2 in living intact choroid isolated from 4 day recovering chick eyes assessed as inhibition of ATRA synthesis after 24 hrs in presence of […]
T2 sequence (O93344 whole entry): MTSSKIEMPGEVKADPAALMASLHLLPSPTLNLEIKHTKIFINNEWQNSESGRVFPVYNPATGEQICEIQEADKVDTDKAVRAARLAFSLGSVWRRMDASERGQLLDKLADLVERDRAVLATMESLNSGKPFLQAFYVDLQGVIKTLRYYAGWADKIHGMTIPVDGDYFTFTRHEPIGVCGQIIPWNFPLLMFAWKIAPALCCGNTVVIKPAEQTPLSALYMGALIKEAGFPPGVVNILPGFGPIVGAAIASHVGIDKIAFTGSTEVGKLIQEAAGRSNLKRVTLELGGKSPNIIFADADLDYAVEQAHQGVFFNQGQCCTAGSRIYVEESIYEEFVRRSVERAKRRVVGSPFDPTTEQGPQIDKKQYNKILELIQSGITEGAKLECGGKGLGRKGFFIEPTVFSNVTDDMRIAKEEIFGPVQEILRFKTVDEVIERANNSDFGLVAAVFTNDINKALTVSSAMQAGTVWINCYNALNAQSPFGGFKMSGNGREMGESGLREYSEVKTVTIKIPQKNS

[2] = target: T1, Retinal dehydrogenase 2 (Gallus gallus); test: Inhibition of RALDH2 in living intact choroid isolated from 4 day recovering chick eyes assessed as inhibition of ATRA synthesis at 0.1 uM after 24 hrs in presence of […]
[3] = target: T1, Retinal dehydrogenase 2 (Gallus gallus); test: Inhibition of RALDH2 in living intact choroid isolated from 4 day recovering chick eyes assessed as inhibition of ATRA synthesis at 10 uM after 24 hrs in presence of […]
[4] = target: T1, Retinal dehydrogenase 2 (Gallus gallus); test: Inhibition of RALDH2 in living intact choroid isolated from normal chick eyes assessed as inhibition of ATRA synthesis after 24 hrs in presence of retinaldehyde and NAD+
[5] = target: T3, Aldehyde dehydrogenase, mitochondrial (Homo sapiens, UniProt P05091); test: Inhibition of N-terminal His6-tagged recombinant human mitochondrial ALDH2 using propionaldehyde as substrate preincubated for 20 mins to 1 hr followed by substrate addition and measured for 5 mins in presence of NADH by spectrophotometric assay; details: read-out: IC50
T3 sequence (P05091 whole entry): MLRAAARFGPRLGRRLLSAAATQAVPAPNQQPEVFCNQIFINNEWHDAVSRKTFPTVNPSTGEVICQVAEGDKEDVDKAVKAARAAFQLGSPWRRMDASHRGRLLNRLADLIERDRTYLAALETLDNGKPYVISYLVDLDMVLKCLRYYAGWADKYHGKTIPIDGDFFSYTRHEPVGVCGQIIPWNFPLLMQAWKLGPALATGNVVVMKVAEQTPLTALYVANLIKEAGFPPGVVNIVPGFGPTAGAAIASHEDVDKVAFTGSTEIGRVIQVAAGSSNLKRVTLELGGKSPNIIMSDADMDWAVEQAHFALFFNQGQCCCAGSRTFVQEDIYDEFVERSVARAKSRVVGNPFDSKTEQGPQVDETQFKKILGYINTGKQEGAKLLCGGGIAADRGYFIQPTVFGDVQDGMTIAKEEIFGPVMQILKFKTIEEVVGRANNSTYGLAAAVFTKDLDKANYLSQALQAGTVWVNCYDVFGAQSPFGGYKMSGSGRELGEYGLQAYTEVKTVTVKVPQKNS

[6] = compound: CC1=C(/C=C/C(C)=C/C=C/C(C)=C/C(=O)C(Cl)Cl)C(C)(C)CCC1; test: (§1) Inhibition of N-terminal His6-tagged recombinant chick RALDH1 expressed in Escherichia coli BL21(DE3) cells at 100 nM using RAL as substrate assessed as Km preincubated for 20 mins followed by substrate addition and measured after 30 mins in presence of NADH by fluorescence assay (reference value: 67.09 +/- 25.06 microM); details: Gallus gallus
[7] = compound: CC1=C(/C=C/C(C)=C/C=C/C(C)=C/C(=O)C(Cl)Cl)C(C)(C)CCC1; test: as §1, with “500” for “100”; details: Gallus gallus
[8] = compound: CC1=C(/C=C/C(C)=C/C=C/C(C)=C/C(=O)C(Cl)Cl)C(C)(C)CCC1; test: as §1, with “1000” for “100”; details: Gallus gallus
[9] = compound: CC1=C(/C=C/C(C)=C/C=C/C(C)=C/C(=O)C(Cl)Cl)C(C)(C)CCC1; test: as §1, with “Vmax” for “Km”, “54.77” for “67.09”, “7.58 pmol/microM/min)” for “25.06 microM)”; details: Gallus gallus
[10] = compound: CC1=C(/C=C/C(C)=C/C=C/C(C)=C/C(=O)C(Cl)Cl)C(C)(C)CCC1; test: as §1, with “500” for “100”, “Vmax” for “Km”, “54.77” for “67.09”, “7.58 pmol/microM/min)” for “25.06 microM)”; details: Gallus gallus
[11] = compound: CC1=C(/C=C/C(C)=C/C=C/C(C)=C/C(=O)C(Cl)Cl)C(C)(C)CCC1; test: as §1, with “1000” for “100”, “Vmax” for “Km”, “54.77” for “67.09”, “7.58 pmol/microM/min)” for “25.06 microM)”; details: Gallus gallus
[12] = compound: CC1=C(/C=C/C(C)=C/C=C/C(C)=C/C(=O)C(Cl)Cl)C(C)(C)CCC1; test: Inhibition of N-terminal His6-tagged recombinant chick RALDH2 expressed in Escherichia coli BL21(DE3) cells at 150 nM using RAL as substrate assessed as Vmax at enzyme concentrations of 183 to 365 nM measured after 30 mins in presence of NADH by fluorescence assay; details: Gallus gallus
In short: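 Chick RALDH2 at 46–365 nM pre-incubated 20 min with a fixed 150 nM inhibitor. NADH synthesis then started with 250 μM retinaldehyde and 4 mM NAD+, 30 min at 37°C, read fluorimetrically. Vmax plotted against enzyme concentration.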

[13] = compound: CC1=C(/C=C/C(C)=C/C=C/C(C)=C/C(=O)C(Cl)Cl)C(C)(C)CCC1; test: as §1, with “RALDH2” for “RALDH1”, “50” for “100”, “82.12” for “67.09”, “28.41” for “25.06”; details: Gallus gallus
[14] = compound: CC1=C(/C=C/C(C)=C/C=C/C(C)=C/C(=O)C(Cl)Cl)C(C)(C)CCC1; test: as §1, with “RALDH2” for “RALDH1”, “82.12” for “67.09”, “28.41” for “25.06”; details: Gallus gallus
[15] = compound: CC1=C(/C=C/C(C)=C/C=C/C(C)=C/C(=O)C(Cl)Cl)C(C)(C)CCC1; test: as §1, with “RALDH2” for “RALDH1”, “150” for “100”, “82.12” for “67.09”, “28.41” for “25.06”; details: Gallus gallus
[16] = compound: CC1=C(/C=C/C(C)=C/C=C/C(C)=C/C(=O)C(Cl)Cl)C(C)(C)CCC1; test: as §1, with “RALDH2” for “RALDH1”, “200” for “100”, “82.12” for “67.09”, “28.41” for “25.06”; details: Gallus gallus
[17] = compound: CC1=C(/C=C/C(C)=C/C=C/C(C)=C/C(=O)C(Cl)Cl)C(C)(C)CCC1; test: as §1, with “RALDH2” for “RALDH1”, “250” for “100”, “82.12” for “67.09”, “28.41” for “25.06”; details: Gallus gallus
[18] = compound: CC1=C(/C=C/C(C)=C/C=C/C(C)=C/C(=O)C(Cl)Cl)C(C)(C)CCC1; test: as §1, with “RALDH2” for “RALDH1”, “50” for “100”, “Vmax” for “Km”, “1665” for “67.09”, “239.28 pmol/microM/min)” for “25.06 microM)”; details: Gallus gallus
[19] = compound: CC1=C(/C=C/C(C)=C/C=C/C(C)=C/C(=O)C(Cl)Cl)C(C)(C)CCC1; test: as §1, with “RALDH2” for “RALDH1”, “Vmax” for “Km”, “1665” for “67.09”, “239.28 pmol/microM/min)” for “25.06 microM)”; details: Gallus gallus
[20] = compound: CC1=C(/C=C/C(C)=C/C=C/C(C)=C/C(=O)C(Cl)Cl)C(C)(C)CCC1; test: as §1, with “RALDH2” for “RALDH1”, “150” for “100”, “Vmax” for “Km”, “1665” for “67.09”, “239.28 pmol/microM/min)” for “25.06 microM)”; details: Gallus gallus
[21] = compound: CC1=C(/C=C/C(C)=C/C=C/C(C)=C/C(=O)C(Cl)Cl)C(C)(C)CCC1; test: as §1, with “RALDH2” for “RALDH1”, “200” for “100”, “Vmax” for “Km”, “1665” for “67.09”, “239.28 pmol/microM/min)” for “25.06 microM)”; details: Gallus gallus
[22] = compound: CC1=C(/C=C/C(C)=C/C=C/C(C)=C/C(=O)C(Cl)Cl)C(C)(C)CCC1; test: as §1, with “RALDH2” for “RALDH1”, “250” for “100”, “Vmax” for “Km”, “1665” for “67.09”, “239.28 pmol/microM/min)” for “25.06 microM)”; details: Gallus gallus

Q: Which results are given for `O=C(NCCCCCCCCNC(=O)C(Cl)Cl)C(Cl)Cl`?
A: inhibition [1]: 51%; EC50 (Retinal dehydrogenase 2): 44.5 nM; inhibition [2]: 40%; inhibition [3]: 76%; inhibition [4]: inactive; IC50 [5]: 229 nM

B1: Aldehyde dehydrogenase 1A1 (Gallus gallus), P27463 (protein)
chain: MKKQGSPSNPAPVLPALPEPLKDLKIKYTKIFINNEWHDSVSGKKFEVFNPANEEKICEVAEGDKADIDKAVKAARKAFELGSPWRTMDASERGRLLNKLADLVERDRLTLATMEAIDGGKLFSTAYLMDLGACIKTIRYCAGWADKIHGRTVPMDGNFFTFTRHEPVGVCGQIIPWNFPLVMFIWKIAPALCCGNTVVVKPAEQTPLSALYMGSLIKEAGFPPGVVNIVPGFGPTAGAAISHHMDIDKVSFTGSTEVGKLIKEAAGKTNLKRVTLELGGKSPNIIFADADLDEAAEFAHIGLFYHQGQCCIAGSRIFVEEPIYDEFVRRSIERAKKYTLGDPLLPGVQQGPQIDKEQFQKILDLIESGKKEGAKLECGGGPWGNKGYFIQPTVFSNVTDDMRIAKEEIFGPVQQIMKFKTIDEVIKRANNTTYGLAAAVFTKDIDKALTFASALQAGTVWVNCYSAFSAQCPFGGFKMSGNGRELGEYGLQEYTEVKTVTIKIPQKNS
Q: Which Km [6] does the source give for B1 here?
A: 62.2 µM

Q: What about the Km [7] of the same molecule?
A: 32.9 µM

Q: And the Km [8]?
A: 22.8 µM

Q: What about the Vmax [9] of the same molecule?
A: 50.1 pmol/µM/min

Q: And the Vmax [10]?
A: 33.8 pmol/µM/min

Q: What about the Vmax [11] of the same molecule?
A: 25.7 pmol/µM/min

B2: Retinal dehydrogenase 2 (Gallus gallus), O93344 (protein)
chain: MTSSKIEMPGEVKADPAALMASLHLLPSPTLNLEIKHTKIFINNEWQNSESGRVFPVYNPATGEQICEIQEADKVDTDKAVRAARLAFSLGSVWRRMDASERGQLLDKLADLVERDRAVLATMESLNSGKPFLQAFYVDLQGVIKTLRYYAGWADKIHGMTIPVDGDYFTFTRHEPIGVCGQIIPWNFPLLMFAWKIAPALCCGNTVVIKPAEQTPLSALYMGALIKEAGFPPGVVNILPGFGPIVGAAIASHVGIDKIAFTGSTEVGKLIQEAAGRSNLKRVTLELGGKSPNIIFADADLDYAVEQAHQGVFFNQGQCCTAGSRIYVEESIYEEFVRRSVERAKRRVVGSPFDPTTEQGPQIDKKQYNKILELIQSGITEGAKLECGGKGLGRKGFFIEPTVFSNVTDDMRIAKEEIFGPVQEILRFKTVDEVIERANNSDFGLVAAVFTNDINKALTVSSAMQAGTVWINCYNALNAQSPFGGFKMSGNGREMGESGLREYSEVKTVTIKIPQKNS
Q: Which Vmax [12] does the source give for B2 here?
A: 0.5 to 3.01 µM/min

Q: What about the Km [13] of the same molecule?
A: 80.7 µM

Q: What about the Km [14] of the same molecule?
A: 47.2 µM

Q: What about the Km [15] of the same molecule?
A: 22.7 µM

Q: What about the Km [16] of the same molecule?
A: 18.3 µM

Q: What about the Km [17] of the same molecule?
A: 14.9 µM

Q: What about the Vmax [18] of the same molecule?
A: 1560 pmol/µM/min

Q: What about the Vmax [19] of the same molecule?
A: 1150 pmol/µM/min

Q: What about the Vmax [20] of the same molecule?
A: 867 pmol/µM/min

Q: What about the Vmax [21] of the same molecule?
A: 666 pmol/µM/min

Q: What about the Vmax [22] of the same molecule?
A: 503 pmol/µM/min
